Experimental data reported in ChEMBL document CHEMBL1914444, “Chemical synthesis, biological evaluation and structure-activity relationship analysis of azaisoindolinones, a novel class of direct enoyl-ACP reductase inhibitors as potential antimycobacterial agents” (Bioorg Med Chem, 2011).
Converted amounts (≈) assume the structure as drawn.

Experiments:
[1] = target: T1, Enoyl-[acyl-carrier-protein] reductase [NADH] (Mycobacterium tuberculosis) (UniProt P9WGR1); assay: Inhibition of Mycobacterium tuberculosis InhA using 2-trans-decenoyl-CoA as substrate at 100 uM after 5 mins by spectrophotometry
T1 sequence (whole entry): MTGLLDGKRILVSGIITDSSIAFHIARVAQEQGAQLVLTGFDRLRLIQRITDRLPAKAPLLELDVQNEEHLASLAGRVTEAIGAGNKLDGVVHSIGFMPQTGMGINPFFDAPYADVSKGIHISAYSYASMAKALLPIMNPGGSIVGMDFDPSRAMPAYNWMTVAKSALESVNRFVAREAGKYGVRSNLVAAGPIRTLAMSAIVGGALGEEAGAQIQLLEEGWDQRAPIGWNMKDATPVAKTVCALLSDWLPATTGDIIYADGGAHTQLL
How it was run: (§1)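 Recombinant M. tuberculosis InhA expressed in E. coli (70 nM) was pre-incubated with NADH and compound in 30 mM PIPES, 150 mM NaCl, pH 6.8, 25 °C, with 0.5% final DMSO. Substrate was 2-trans-decenoyl-CoA. Activity was followed as the decrease in A340; initial rates gave % inhibition versus control. Run in triplicate.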

[2] = tested on: Mycobacterium tuberculosis; assay: Antimycobacterial activity Mycobacterium tuberculosis H37Rv after 6 days by MTT colorimetric assay; assay type: functional, organism-based; settings: 144 h
[3] = target: T1, Enoyl-[acyl-carrier-protein] reductase [NADH] (Mycobacterium tuberculosis); assay: Inhibition of Mycobacterium tuberculosis InhA using 2-trans-decenoyl-CoA as substrate at 30 uM after 5 mins by spectrophotometry; how it was run: as §1

| SMILES | inhibition [1] [%] | MIC [2] [µM] | inhibition [3] [%] | IC50 [2] [µM] |
| --- | --- | --- | --- | --- |
| CCCCCCCCCCCCOc1cccc(C2(O)NC(=O)c3cnccc32)c1 (racemic) | 27 | 156 (≈ 64 µg/mL) | 12 | – |
| CCCCCCCCCCCCc1cccc(C2(O)NC(=O)c3cnccc32)c1 (racemic) | – | 9.8 (≈ 3.87 µg/mL) | – | 7 |
| CCCCCCCCCCCCCCCCCCOc1cccc(C2(O)NC(=O)c3cnccc32)c1 (racemic) | 67 | 25 (≈ 12.4 µg/mL) | 28 | 12 |
| CCCCCCCCOc1cccc(C2(O)NC(=O)c3cnccc32)c1 (racemic) | 12 | 250 (≈ 88.6 µg/mL) | – | – |
| CCCCCCCCCCCCOc1ccc(C2(O)NC(=O)c3cnccc32)cc1 (racemic) | 16 | > 100 | 1 | – |
| CCCCCCCCCCCCOc1ccccc1C1(O)NC(=O)c2cnccc21 (racemic) | 0 | > 100 | 0 | – |
| CCCCCCCCCCCCOc1cccc(C2(OC)NC(=O)c3cnccc32)c1 (racemic) | 0 | 25 (≈ 10.6 µg/mL) | – | 10 |
| CCCCCCCCCCCCSc1cccc(C2(O)NC(=O)c3cnccc32)c1 (racemic) | 66 | 12.5 (≈ 5.33 µg/mL) | 15 | 6.5 |
| CCCCCCCCCCCCCCCCCCSc1cccc(C2(O)NC(=O)c3cnccc32)c1 (racemic) | – | > 100 | 26 | – |
| CCCCCCCCCCCCNc1cccc(C2(O)NC(=O)c3cnccc32)c1 (racemic) | 9 | > 100 | 1 | – |
| CCCCCCCCCCCCN1C(=O)c2cnccc2C1(O)c1ccccc1 (racemic) | 13 | 12.5 (≈ 4.93 µg/mL) | 0 | 4.5 |
| CCCCCCCCCCCCCCC1(O)NC(=O)c2cnccc21 (racemic) | 10 | > 100 | – | – |
| CCCCCCCCCCCCOC1(c2ccccc2)NC(=O)c2cnccc21 (racemic) | – | 25 (≈ 9.86 µg/mL) | 20 | 9.5 |
| O=C(O)c1cn(C2CC2)c2cc(N3CCNCC3)c(F)cc2c1=O [CIPROFLOXACIN] | – | 2.5 (≈ 0.828 µg/mL) | – | – |
| NNC(=O)c1ccncc1 [ISONIAZID] | – | 0.6 (≈ 0.0823 µg/mL) | – | – |
